Measurements reported in PMC3646584 (Journal of medicinal chemistry, 2013).

Legend:
HeLa cells [1] = test: ROS production; assay type: cell-based, human; conditions: HE or H2-DCFDA, 24 or 48 h
Outline: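 After 24 or 48 h exposure to the test compound (DMSO at most 0.25%), cells were stained with hydroethidine (HE) or H2-DCFDA and ROS were read by flow cytometry. Results are the mean ± SEM from three independent experiments.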

[2] = Cytotoxicity for PHA-stimulated peripheral blood lymphocytes; assay type: cell-based; conditions: human, PHA-stimulated (proliferating) peripheral blood lymphocytes
Outline: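 PBLs from healthy donors were isolated on a Lymphoprep gradient, washed, and rested overnight at 1.0 × 10^6 cells/mL in RPMI-1640 with 10% FBS. Nonadherent cells were reseeded at 5 × 10^5 cells/mL in growth medium containing 2.5 μg/mL PHA. Graded compound was added and viability read by MTT after 72 h. IC50 is given as mean ± SEM of three separate experiments.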

HeLa cells [3] = test: Annexin-V/PI apoptosis assay; assay type: cell-based, human; conditions: 24 or 48 h, concentration- and time-dependent
[4] = system: BNL 1ME A.7R.1 allografts; test: Syngeneic hepatocellular carcinoma allograft model; assay type: in vivo, Balb/c mice; conditions: 5 mg/kg ip daily for seven days
Outline: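 Male Balb/c mice, 8 weeks old, received 10^7 syngeneic hepatocarcinoma cells in 200 μL sterile PBS subcutaneously in the dorsal region. At ~100 mm3, fifteen mice were randomised into three groups of five. Groups got vehicle (0.9% NaCl, 5% PEG 400, 0.5% Tween 80), test compound, or reference, each at 5 mg/kg ip daily for 7 days. Body weight was tracked as mean ± SEM; two-sided Student's t test.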

HeLa cells [5] = test: Mitochondrial membrane potential; assay type: cell-based, human; conditions: JC-1, 24 or 48 h
Outline: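 HeLa cells exposed to the test compound at the stated concentrations for 24 or 48 h, with DMSO at no more than 0.25%, then stained with the lipophilic cationic dye JC-1 to monitor mitochondrial membrane potential. Values are the mean ± SEM of three independent experiments.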

[6] = system: panel of seven human cancer cell lines; test: Antiproliferative activity across the panel of seven human cancer cell lines; assay type: cell-based; conditions: read-out: IC50 values across the cell line panel
Outline: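 Jurkat, SEM and HL-60 cells were grown in RPMI-1640; MCF-7, A549, HeLa and HT-29 cells in DMEM; both with 10% FBS plus penicillin/streptomycin. 8 × 10^3 cells/well were held 18 h at 37 °C, 5% CO2, then given fresh medium with graded compound (DMSO ≤0.25%) for 72 h. Viability was read by MTT. […] Mean ± SE, ≥3 independent experiments.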

[7] = Cytotoxicity for resting peripheral blood lymphocytes; assay type: cell-based; conditions: human
Outline: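 Donor PBLs were separated on a Lymphoprep gradient, washed, and kept overnight in RPMI-1640 with 10% FBS. Nonadherent cells were resuspended at 5 × 10^5 cells/mL without PHA (resting) and exposed to graded compound for 72 h. Viability was read by MTT. IC50 is given as mean ± SEM from three separate experiments.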

HeLa cells [8] = test: Western blot analysis of cell cycle and apoptosis proteins; assay type: cell-based, human
Outline: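 HeLa cells were treated for 24 or 48 h. They were washed twice in ice-cold PBS and lysed on ice for 30 min, and the lysates were cleared at 15000g, 4 °C, 10 min. Protein was measured by BCA, and 20 μg per lane was run on 7.5–15% SDS–PAGE, then blotted to PVDF and blocked overnight at 4 °C. Membranes were probed 2 h at room temperature for cyclin B, p-cdc2 Tyr15, PARP and Xiap, with peroxidase secondary for 60 min and ECL detection. They were stripped and reprobed for β-actin.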

[9] = system: Jurkat, HT-29, and HeLa cells; test: Cell cycle analysis by flow cytometry; assay type: cell-based, human; conditions: for lowest concentration giving a rise in G2/M cells: 24 h treatment
Outline: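 Cells were treated for 24 h with graded compound concentrations (HeLa: 5 × 10^5 exponentially growing cells). They were collected, fixed in ice-cold 70% ethanol, and treated with lysis buffer containing RNase A and 0.1% Triton X-100. After PI staining, DNA content was read by flow cytometry. Cell-cycle phase percentages came from DNA histogram analysis.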

A549-T12 = test: Cell growth inhibition, drug-resistant cell line study; assay type: cell-based, human; conditions: for IC50: Homo sapiens; for resistance ratio: IC50 A549-T12 / IC50 A549
Outline: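 Cells seeded at 8 × 10^3 per well and preincubated 18 h at 37 °C in humidified 5% CO2. Medium then replaced with fresh medium holding test compound at several concentrations (10 mM DMSO stocks; final DMSO ≤0.25%) for 72 h at 37 °C. Viability by MTT. […] Parental A549 grown in DMEM with 10% FBS.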

A549 = test: In vitro cell growth inhibition; assay type: cell-based; conditions: Homo sapiens

IC50 (A549-T12)	IC50 (A549)	Compound	ROS production vs control cells (HeLa cells [1])	IC50 at 72 h [2]	annexin-V-positive cells vs control (HeLa cells [3])	body weight change during treatment [4]	proportion of cells with depolarized mitochondria (HeLa cells [5])	IC50 [6]	IC50 at 72 h [7]	cyclin B expression (HeLa cells [8]; 10 or 100 nM, 24 or 48 h)	expression of phosphorylated cdc2 (Tyr15) (HeLa cells [8]; 10 or 100 nM, 24 or 48 h)	concentration at which PARP cleavage was detectable (HeLa cells [8]; 24 h)	Xiap expression (HeLa cells [8]; 24 h, even at 10 nM)	caspase activation (HeLa cells [8]; Western blot, HeLa)	cells arrested in G2/M ([9]; 24 h, at higher concentrations)	lowest concentration giving a rise in G2/M cells [9]	resistance ratio (A549-T12)
		COC(=O)c1sc2cc(OC)ccc2c1Nc1cc(OC)c(OC)c(OC)c1 [4i, Methyl 6-Methoxy-3-[(3,4,5-trimethoxyphenyl)amino]-1-benzo-[b]thiophene-2-carboxylate]	induced the production of significant amounts of ROS	2800 ± 1200 nM	accumulation of annexin-V-positive cells	only a small decrease in body weight	time- and concentration-dependent increase	0.28 to 10 nM	> 10000 nM	no significant variations	dramatic decrease	10 nM	almost eliminated	induced proteolytic cleavage of caspase-9 and caspase-3	more than 80%	20 nM	
19.5 ± 2.3 nM	16.2 ± 4.4 nM	CCOC(=O)c1sc2ncccc2c1Nc1cc(OC)c(OC)c(OC)c1 [4m, Ethyl 3-[(3,4,5-Trimethoxyphenyl)amino]thieno[2,3-b]pyridine-2-carboxylate]															1.2
		COC(=O)c1sc2nc(C)ccc2c1Nc1cc(OC)c(OC)c(OC)c1 [4n, Methyl 6-Methyl-3-[(3,4,5-trimethoxyphenyl)amino]thieno[2,3-b]pyridine-2-carboxylate]	induced the production of significant amounts of ROS		accumulation of annexin-V-positive cells		time- and concentration-dependent increase		> 10000 nM							20 nM	
12.6 ± 2.9 nM	8.5 ± 1.9 nM	COC(=O)c1sc2ncccc2c1Nc1cc(OC)c(OC)c(OC)c1 [4l, Methyl 3-[(3,4,5-Trimethoxyphenyl)amino]thieno[2,3-b]pyridine-2-carboxylate]															1.5
